For assay [1], the system named is HeLa. Briefly: Antiviral activities in a cell culture HIV-1 infectivity inhibition assay using HeLa cells plus 50% normal human serum. The class given is functional.
Assay [2] has as its system HeLa. Briefly: Antiviral activities in a cell culture HIV-1 infectivity inhibition assay using HeLa cells. The following applies: Homo sapiens. The class given is functional.
In assay [3] the target is C-C chemokine receptor type 5 (Homo sapiens, UniProt P51681). As to the kind of experiment: Inhibitory concentration for displacement of [125I]-MIP-1 alpha from recombinant human CC chemokine receptor 5 (CCR5) expressed in CHO cell. The class given is cell-based. The procedure, abridged: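 Competitive binding to CCR5 on CHO cell membranes, read as displacement of [125I]-labeled MIP-1α. IC50 values are means of triplicate determinations. Standard errors were normally <15% within an assay. Assay-to-assay variation was within ±2-fold, judged from a standard compound.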
C-C chemokine receptor type 5, sequence (P51681 whole entry): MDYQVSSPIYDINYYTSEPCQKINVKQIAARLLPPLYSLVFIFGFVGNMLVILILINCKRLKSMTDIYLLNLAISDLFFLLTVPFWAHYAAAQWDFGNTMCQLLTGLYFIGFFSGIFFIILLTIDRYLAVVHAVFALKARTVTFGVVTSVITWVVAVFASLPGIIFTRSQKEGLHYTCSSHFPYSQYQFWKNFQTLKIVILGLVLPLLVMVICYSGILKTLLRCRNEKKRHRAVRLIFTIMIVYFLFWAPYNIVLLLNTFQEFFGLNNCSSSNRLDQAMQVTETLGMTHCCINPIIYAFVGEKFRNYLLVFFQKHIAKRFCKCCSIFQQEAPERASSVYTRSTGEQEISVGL

`CCn1nc(Cc2ccc(OC(F)(F)F)cc2)cc1C1CCN(C[C@H]2CN([C@@H](C(=O)O)C(C)(C)C)C[C@@H]2c2cccc(F)c2)CC1`: the IC90 turned out to be 100 nM in assay [1] and 1.2 nM in assay [2]. In assay [3], the concentration for half-maximal inhibition (IC50) amounted to 0.6 nM.

For `CCn1nc(Cc2ccc(OCC(F)(F)F)cc2)cc1C1CCN(C[C@H]2CN([C@@H](C(=O)O)C(C)(C)C)C[C@@H]2c2cccc(F)c2)CC1`, the values for the IC90 in assay [1] and in assay [2] were 100 nM and 1.2 nM, respectively. In assay [3], the IC50 is 0.6 nM.

Take `CCCCOc1ccc(Cc2cc(C3CCN(C[C@H]4CN([C@@H](C(=O)O)C(C)(C)C)C[C@@H]4c4cccc(F)c4)CC3)n(CC)n2)cc1`: the IC90 in assay [1] came out at 33 nM; in assay [2], 1.2 nM. Moreover, the IC50 in assay [3] amounted to 0.8 nM.

As to `CC[C@H](C)[C@H](C(=O)O)N1C[C@H](CN2CCC(c3cc(Cc4ccc5c(c4)OCO5)nn3CC)CC2)[C@@H](c2cccc(F)c2)C1`, the IC90 in assay [1] is 100 nM; in assay [2], less than 0.14 nM. The IC50 in assay [3] was 0.5 nM.

Turning to `CC[C@@H](C)[C@H](C(=O)O)N1C[C@H](CN2CCC(c3cc(Cc4ccc(Oc5ccccc5)cc4)nn3CC)CC2)[C@@H](c2cccc(F)c2)C1`, the IC90 in assay [1] was found to be 300 nM; in assay [2], 3.7 nM. In addition, in assay [3], the IC50 came to 0.5 nM.

On to `CCn1nc(Cc2ccc(OC3CC3)cc2)cc1C1CCN(C[C@H]2CN([C@@H](C(=O)O)C(C)C)C[C@@H]2c2cccc(F)c2)CC1`, for which the IC90 turned out to be 300 nM in assay [1] and 1.2 nM in assay [2]. For the same molecule, the IC50 in assay [3] was 1 nM.

`CC[C@@H](C)[C@H](C(=O)O)N1C[C@H](CN2CCC(c3cc(Cc4ccc(OC5CC5)cc4)nn3CC)CC2)[C@@H](c2cccc(F)c2)C1`: the IC90 is 33 nM in assay [1] and less than 0.14 nM in assay [2]. For the same molecule, in assay [3], the IC50 worked out at 0.3 nM.

In the case of `CCn1nc(Cc2ccccc2F)cc1C1CCN(C[C@H]2CN([C@@H](C(=O)O)C(C)C)C[C@@H]2c2cccc(F)c2)CC1`, the IC90 was more than 300 nM in assay [1] and 11 nM in assay [2]. The IC50 in assay [3] is 2.2 nM.

Turning to `CCn1nc(Cc2ccc(Oc3ccccc3)cc2)cc1C1CCN(C[C@H]2CN([C@@H](C(=O)O)C(C)C)C[C@@H]2c2cccc(F)c2)CC1`, the IC90 in assay [1] was more than 300 nM; in assay [2], 11 nM. In assay [3], the IC50 is 0.6 nM.

For `CC[C@H](C)[C@H](C(=O)O)N1C[C@H](CN2CCC(c3cc(Cc4ccc5ccccc5c4)nn3CC)CC2)[C@@H](c2cccc(F)c2)C1`, the IC90 in assay [1] was 300 nM; in assay [2], less than 0.14 nM. For the same molecule, the IC50 in assay [3] turned out to be 0.3 nM.

For `CCCOc1ccc(Cc2cc(C3CCN(C[C@H]4CN([C@@H](C(=O)O)[C@@H](C)CC)C[C@@H]4c4cccc(F)c4)CC3)n(CC)n2)cc1`, the IC90 in assay [1] is 100 nM; in assay [2] it was less than 0.14 nM. Moreover, in assay [3], the IC50 turned out to be 1.1 nM.

Turning to `CCn1nc(Cc2cccnc2)cc1C1CCN(C[C@H]2CN([C@@H](C(=O)O)C3CCCCC3)C[C@@H]2c2cccc(F)c2)CC1`, the IC90 in assay [1] worked out at 33 nM; in assay [2] it was 0.4 nM. For the same molecule, in assay [3], the IC50 is 3.9 nM.

In the case of `CCn1nc(Cc2ccc(S(=O)(=O)c3ccccc3)cc2)cc1C1CCN(C[C@H]2CN([C@@H](C(=O)O)C(C)C)C[C@@H]2c2cccc(F)c2)CC1`, the IC90 in assay [1] came to 33 nM; in assay [2], 0.4 nM. For the same molecule, the IC50 in assay [3] was 1.3 nM.

As to `CCn1nc(Cc2cccc(F)c2)cc1C1CCN(C[C@H]2CN([C@@H](C(=O)O)C3CCCCC3)C[C@@H]2c2cccc(F)c2)CC1`, the IC90 was 33 nM in assay [1] and less than 0.14 nM in assay [2]. For the same molecule, in assay [3], the IC50 was 1 nM.

As for `CC[C@@H](C)[C@H](C(=O)O)N1C[C@H](CN2CCC(c3cc(Cc4ccc(-c5ccccc5)cc4)nn3CC)CC2)[C@@H](c2cccc(F)c2)C1`, the 90% effect concentration (IC90) was 300 nM in assay [1] and 1.2 nM in assay [2]. Further, in assay [3], the IC50 worked out at 0.5 nM.

Turning to `CCn1nc(CC2CCCCC2)cc1C1CCN(C[C@H]2CN([C@@H](C(=O)O)C(C)C)C[C@@H]2c2cccc(F)c2)CC1`, the IC90 in assay [1] was more than 300 nM; in assay [2], 33 nM. For the same molecule, the IC50 in assay [3] was determined as 2.3 nM.

Consider `CCn1nc(Cc2ccc(C(C)C)cc2)cc1C1CCN(C[C@H]2CN([C@@H](C(=O)O)C(C)(C)C)C[C@@H]2c2cccc(F)c2)CC1`, for which the IC90 is 33 nM in assay [1] and 0.4 nM in assay [2]. Moreover, the IC50 in assay [3] is 0.6 nM.

Take `CCn1nc(Cc2ccc(OC(C)(C)C)cc2)cc1C1CCN(C[C@H]2CN([C@@H](C(=O)O)C(C)C)C[C@@H]2c2cccc(F)c2)CC1`: the IC90 in assay [1] was 100 nM; in assay [2], less than 0.14 nM. The IC50 in assay [3] was found to be 0.8 nM.

Take `CC[C@H](C)[C@H](C(=O)O)N1C[C@H](CN2CCC(c3cc(Cc4cccc(C#N)c4)nn3CC)CC2)[C@@H](c2cccc(F)c2)C1`: the IC90 was 11 nM in assay [1] and less than 0.14 nM in assay [2]. In assay [3], the IC50 was found to be 0.9 nM.

For `CC[C@H](C)[C@H](C(=O)O)N1C[C@H](CN2CCC(c3cc(CC4CCCCC4)nn3CC)CC2)[C@@H](c2cccc(F)c2)C1`, the values for the IC90 in assay [1] and in assay [2] were 300 nM and 1.2 nM, respectively. The IC50 in assay [3] worked out at 1.2 nM.

As for `CCn1nc(Cc2ccccc2F)cc1C1CCN(C[C@H]2CN([C@@H](C(=O)O)C3CCCCC3)C[C@@H]2c2cccc(F)c2)CC1`, the IC90 in assay [1] was 33 nM; in assay [2], less than 0.14 nM. Besides, the IC50 in assay [3] amounted to 0.5 nM.

Turning to `CCn1nc(Cc2ccccc2)cc1C1CCN(C[C@H]2CN([C@@H](C(=O)O)C3CCCCC3)C[C@@H]2c2cccc(F)c2)CC1`, in assay [1], the IC90 was found to be 100 nM.

Turning to `CCn1nc(Cc2cc(C(F)(F)F)cc(C(F)(F)F)c2)cc1C1CCN(C[C@H]2CN([C@@H](C(=O)O)C(C)(C)C)C[C@@H]2c2cccc(F)c2)CC1`, the 90% effect concentration (IC90) in assay [1] is more than 300 nM; in assay [2], 11 nM. Moreover, in assay [3], the IC50 stood at 2.3 nM.

As to `CC[C@@H](C)[C@H](C(=O)O)N1C[C@H](CN2CCC(c3cc(Cc4cc(C(F)(F)F)cc(C(F)(F)F)c4)nn3CC)CC2)[C@@H](c2cccc(F)c2)C1`, the IC90 in assay [1] was more than 300 nM; in assay [2], 33 nM. The IC50 in assay [3] is 1.6 nM.

As to `CCn1nc(Cc2cc(F)cc(F)c2)cc1C1CCN(C[C@H]2CN([C@@H](C(=O)O)C(C)C)C[C@@H]2c2cccc(F)c2)CC1`, the IC90 in assay [1] came to 300 nM; in assay [2], 11 nM. Also, in assay [3], the IC50 stood at 2.6 nM.

On to `CCOc1ccc(Cc2cc(C3CCN(C[C@H]4CN([C@@H](C(=O)O)[C@@H](C)CC)C[C@@H]4c4cccc(F)c4)CC3)n(CC)n2)cc1F`, for which the IC90 is 11 nM in assay [1] and less than 0.14 nM in assay [2]. In addition, the IC50 in assay [3] came out at 0.7 nM.

For the molecule `CC[C@H](C)[C@H](C(=O)O)N1C[C@H](CN2CCC(c3cc(Cc4ccc(OC(C)C)cc4)nn3CC)CC2)[C@@H](c2cccc(F)c2)C1`, the results for the IC90 in assay [1] and in assay [2] were 33 nM and less than 0.14 nM, respectively. The IC50 in assay [3] is 0.8 nM.

As for `CCn1nc(Cc2ccc(OC)c(C#N)c2)cc1C1CCN(C[C@H]2CN([C@@H](C(=O)O)C(C)C)C[C@@H]2c2cccc(F)c2)CC1`, the IC90 was found to be 300 nM in assay [1] and 1.2 nM in assay [2]. The IC50 in assay [3] amounted to 0.8 nM.

Consider `CC[C@@H](C)[C@H](C(=O)O)N1C[C@H](CN2CCC(c3cc(Cc4ccc(O)cc4)nn3CC)CC2)[C@@H](c2cccc(F)c2)C1`, for which the figures for the IC90 in assay [1] and in assay [2] were 11 nM and less than 0.14 nM, respectively. Also, the IC50 in assay [3] is 0.6 nM.

With `CCn1nc(Cc2cccc(OC)c2)cc1C1CCN(C[C@H]2CN([C@@H](C(=O)O)C(C)(C)C)C[C@@H]2c2cccc(F)c2)CC1`, the IC90 in assay [1] was 33 nM; in assay [2] it was less than 0.14 nM. In addition, in assay [3], the IC50 stood at 0.7 nM.

For `CCn1nc(Cc2ccc(OC3CC3)cc2)cc1C1CCN(C[C@H]2CN([C@@H](C(=O)O)C3CCCCC3)C[C@@H]2c2cccc(F)c2)CC1`, the concentration for an effect of 90% (IC90) in assay [1] was 33 nM; in assay [2], less than 0.14 nM. Also, the IC50 in assay [3] turned out to be 0.2 nM.

As to `CCCOc1ccc(Cc2cc(C3CCN(C[C@H]4CN([C@@H](C(=O)O)[C@H](C)CC)C[C@@H]4c4cccc(F)c4)CC3)n(CC)n2)cc1`, the values for the IC90 in assay [1] and in assay [2] were 300 nM and 1.2 nM, respectively. In addition, in assay [3], the IC50 is 1.2 nM.

In the case of `CC[C@H](C)[C@H](C(=O)O)N1C[C@H](CN2CCC(c3cc(Cc4ccc(O)cc4)nn3CC)CC2)[C@@H](c2cccc(F)c2)C1`, the IC90 is 11 nM in assay [1] and 0.4 nM in assay [2]. For the same molecule, the IC50 in assay [3] worked out at 1.4 nM.

In the case of `CCn1nc(Cc2ccc(OC3CCC3)cc2)cc1C1CCN(C[C@H]2CN([C@@H](C(=O)O)C(C)C)C[C@@H]2c2cccc(F)c2)CC1`, the IC90 is 100 nM in assay [1] and 1.2 nM in assay [2]. Moreover, the half-maximal inhibitory concentration (IC50) in assay [3] was found to be 0.6 nM.

On to `CCn1nc(Cc2cc(C(F)(F)F)cc(C(F)(F)F)c2)cc1C1CCN(C[C@H]2CN([C@@H](C(=O)O)C(C)C)C[C@@H]2c2cccc(F)c2)CC1`, for which the IC90 in assay [1] was more than 300 nM; in assay [2] it was 100 nM. The 50% inhibitory concentration (IC50) in assay [3] was 3.2 nM.

As to `CCCCOc1ccc(Cc2cc(C3CCN(C[C@H]4CN([C@@H](C(=O)O)C(C)C)C[C@@H]4c4cccc(F)c4)CC3)n(CC)n2)cc1`, the IC90 in assay [1] was 300 nM; in assay [2], 11 nM. Moreover, in assay [3], the IC50 worked out at 0.5 nM.

Consider `CC[C@H](C)[C@H](C(=O)O)N1C[C@H](CN2CCC(c3cc(Cc4ccc(C)cc4)nn3CC)CC2)[C@@H](c2cccc(F)c2)C1`, for which the IC90 in assay [1] was 11 nM; in assay [2], less than 0.14 nM. In addition, the IC50 in assay [3] stood at 0.3 nM.

With `CCn1nc(Cc2ccc(C(F)(F)F)cc2)cc1C1CCN(C[C@H]2CN([C@@H](C(=O)O)C3CCCCC3)C[C@@H]2c2cccc(F)c2)CC1`, the IC90 in assay [1] came to 33 nM; in assay [2], 0.4 nM. In addition, the IC50 in assay [3] was determined as 1.5 nM.

Take `CC[C@@H](C)[C@H](C(=O)O)N1C[C@H](CN2CCC(c3cc(Cc4cccc(CN)c4)nn3CC)CC2)[C@@H](c2cccc(F)c2)C1`: the IC90 came out at 33 nM in assay [1] and 3.7 nM in assay [2]. Moreover, in assay [3], the IC50 was found to be 2.7 nM.

As for `CCn1nc(Cc2ccc(F)cc2)cc1C1CCN(C[C@H]2CN([C@@H](C(=O)O)C3CCCCC3)C[C@@H]2c2cccc(F)c2)CC1`, the IC90 in assay [2] is 33 nM. For the same molecule, the IC50 in assay [3] was 1.1 nM.

The term IC90 denotes the concentration needed for an effect of 90%. For orientation: IC50 means the concentration that gives 50% inhibition.
